Test results as given in ChEMBL document CHEMBL5712070, “Discovery of a chemical probe for the L3MBTL3 methyllysine reader domain” (Nat Chem Biol, 2013).
Calls of active or inactive are those of the source. The calls are words filed in the database; no cut-off is given here.

Legend:
Homo sapiens [1] = species: Homo sapiens; assay: Binding affinity to L3MBTL3 D381A mutant (unknown origin) by ITC assay
[2] = molecular target: Muscarinic acetylcholine receptor M2 (Homo sapiens, UniProt P08172); assay: Antagonist activity at human M2 receptor assessed as reduction in acetylcholine-induced response by Schild analysis; type: functional; conditions: read-out: pA2 (converted)
[3] = molecular target: T1, Muscarinic acetylcholine receptor M1 (Homo sapiens, UniProt P11229); assay: Antagonist activity at human M1 receptor assessed as reduction in acetylcholine-induced response by Schild analysis; type: functional; conditions: read-out: pA2 (converted)
T1 sequence (P11229 whole entry): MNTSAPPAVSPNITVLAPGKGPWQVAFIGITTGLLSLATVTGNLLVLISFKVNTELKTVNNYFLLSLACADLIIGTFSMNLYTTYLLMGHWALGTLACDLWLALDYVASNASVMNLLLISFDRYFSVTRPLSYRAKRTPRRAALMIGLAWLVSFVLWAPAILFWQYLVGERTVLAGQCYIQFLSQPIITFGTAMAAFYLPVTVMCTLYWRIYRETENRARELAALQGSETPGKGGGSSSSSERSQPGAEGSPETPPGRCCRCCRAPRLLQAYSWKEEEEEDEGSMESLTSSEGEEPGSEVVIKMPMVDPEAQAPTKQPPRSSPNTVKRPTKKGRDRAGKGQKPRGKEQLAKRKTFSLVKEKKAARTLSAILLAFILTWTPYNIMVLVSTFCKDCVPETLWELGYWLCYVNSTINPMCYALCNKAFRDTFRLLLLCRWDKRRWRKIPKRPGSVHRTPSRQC

[4] = molecular target: Muscarinic acetylcholine receptor M1 (Homo sapiens) (UniProt P11229); assay: Agonist activity at human M1 receptor; type: functional
[5] = molecular target: MBT domain-containing protein 1 (Homo sapiens, UniProt Q05BQ5); assay: Inhibition of MBT domain containing MBTD1 (unknown origin) using H4K20me2 peptide by Alpha-Screen methylated histone peptide competition assay
[6] = molecular target: Lethal(3)malignant brain tumor-like protein 4 (Homo sapiens, UniProt Q8NA19); assay: Inhibition of MBT domain containing L3MBTL4 (unknown origin) using H4K20me2 peptide by Alpha-Screen methylated histone peptide competition assay
[7] = molecular target: T2, Lethal(3)malignant brain tumor-like protein 3 (Homo sapiens, UniProt Q96JM7); assay: Inhibition of GFP-3MBT tagged L3MBTL3 (unknown origin) expressed in HEK293 cells assessed as reduction in recovery of fluorescence intensity measured up to 60 secs by FRAP assay
T2 sequence (Q96JM7 whole entry): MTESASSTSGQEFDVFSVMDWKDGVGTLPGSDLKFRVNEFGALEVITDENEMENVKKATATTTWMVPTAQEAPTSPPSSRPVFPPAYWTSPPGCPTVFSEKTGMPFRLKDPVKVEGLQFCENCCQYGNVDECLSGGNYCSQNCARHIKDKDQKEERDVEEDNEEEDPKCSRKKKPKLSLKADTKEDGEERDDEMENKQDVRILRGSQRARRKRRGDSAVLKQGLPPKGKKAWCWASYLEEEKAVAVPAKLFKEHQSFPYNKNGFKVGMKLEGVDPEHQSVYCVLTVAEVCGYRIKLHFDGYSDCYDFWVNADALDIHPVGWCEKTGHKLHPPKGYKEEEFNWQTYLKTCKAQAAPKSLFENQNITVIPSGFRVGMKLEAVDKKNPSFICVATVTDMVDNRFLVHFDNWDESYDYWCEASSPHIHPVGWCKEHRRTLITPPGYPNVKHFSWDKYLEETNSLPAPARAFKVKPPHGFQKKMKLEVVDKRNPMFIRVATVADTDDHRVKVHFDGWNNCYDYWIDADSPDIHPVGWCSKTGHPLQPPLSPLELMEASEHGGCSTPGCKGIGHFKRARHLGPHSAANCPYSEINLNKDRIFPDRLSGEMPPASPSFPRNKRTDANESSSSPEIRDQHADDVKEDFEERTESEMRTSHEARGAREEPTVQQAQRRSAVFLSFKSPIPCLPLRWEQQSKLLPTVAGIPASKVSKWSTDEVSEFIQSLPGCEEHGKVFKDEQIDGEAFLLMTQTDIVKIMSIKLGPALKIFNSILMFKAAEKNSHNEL

HEK293 = assay: Effect on overall protein levels of GFP-3MBT tagged L3MBTL3 (unknown origin) expressed in HEK293 cells up to 5 uM by immunofluorescence assay; type: functional, cell-based; conditions: Homo sapiens
[8] = Binding affinity to L3MBTL3 H277A mutant (unknown origin) by ITC assay; set-up: species or system Homo sapiens
PHD finger protein 20 = PHD finger protein 20 (Homo sapiens, UniProt Q9BVI0); assay: Binding affinity to PHF20 (unknown origin) by ITC assay
Homo sapiens [9] = species: Homo sapiens; assay: Binding affinity to histone demethylase (unknown origin) assessed as change in melting temperature at 50 uM by Differential scanning fluorimetry relative to control
[10] = molecular target: Kappa-type opioid receptor (Homo sapiens, UniProt P41145); assay: Inhibition of KOR (unknown origin) by radioligand binding assay
[11] = molecular target: T1, Muscarinic acetylcholine receptor M1; assay: Inhibition of M1 receptor (unknown origin) by radioligand binding assay
How it was run: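 Radioligand competition binding; the value is reported as a Ki.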

[12] = molecular target: Muscarinic acetylcholine receptor M4 (Homo sapiens, UniProt P08173); assay: Inhibition of M4 receptor (unknown origin) by radioligand binding assay
[13] = molecular target: Receptor-type tyrosine-protein kinase FLT3 (Homo sapiens) (UniProt P36888); assay: Inhibition of FLT3 (unknown origin) at 10 uM relative to control
[14] = molecular target: T3, Lethal(3)malignant brain tumor-like protein 3 (Homo sapiens) (UniProt Q96JM7); assay: Binding affinity to GFP-tagged full length L3MBTL3 (unknown origin) assessed as protein half life at 1 uM
T3 sequence (whole entry): T2 sequence (Q96JM7 whole entry)

[15] = molecular target: T3, Lethal(3)malignant brain tumor-like protein 3 (Homo sapiens); conditions: dose 0.5 µM
[16] = molecular target: T3, Lethal(3)malignant brain tumor-like protein 3 (Homo sapiens); conditions: dose 0.05 µM
[17] = molecular target: T3, Lethal(3)malignant brain tumor-like protein 3 (Homo sapiens); conditions: dose 0.01 µM
[18] = molecular target: T2, Lethal(3)malignant brain tumor-like protein 3; assay: Binding affinity to GFP-3MBT tagged L3MBTL3 (unknown origin) assessed as diffusion coefficient at 0.1 uM (reference value: 0.1272 um2/s)
[19] = molecular target: T2, Lethal(3)malignant brain tumor-like protein 3; assay: Binding affinity to GFP-tagged full length L3MBTL3 (unknown origin) assessed as diffusion coefficient at 1 uM (reference value: 0.037549815 um2/s)
[20] = molecular target: T2, Lethal(3)malignant brain tumor-like protein 3; assay: Binding affinity to GFP-tagged full length L3MBTL3 (unknown origin) assessed as diffusion coefficient at 0.5 uM (reference value: 0.037549815 um2/s)

Sequence of PHD finger protein 20 (Q9BVI0 whole entry): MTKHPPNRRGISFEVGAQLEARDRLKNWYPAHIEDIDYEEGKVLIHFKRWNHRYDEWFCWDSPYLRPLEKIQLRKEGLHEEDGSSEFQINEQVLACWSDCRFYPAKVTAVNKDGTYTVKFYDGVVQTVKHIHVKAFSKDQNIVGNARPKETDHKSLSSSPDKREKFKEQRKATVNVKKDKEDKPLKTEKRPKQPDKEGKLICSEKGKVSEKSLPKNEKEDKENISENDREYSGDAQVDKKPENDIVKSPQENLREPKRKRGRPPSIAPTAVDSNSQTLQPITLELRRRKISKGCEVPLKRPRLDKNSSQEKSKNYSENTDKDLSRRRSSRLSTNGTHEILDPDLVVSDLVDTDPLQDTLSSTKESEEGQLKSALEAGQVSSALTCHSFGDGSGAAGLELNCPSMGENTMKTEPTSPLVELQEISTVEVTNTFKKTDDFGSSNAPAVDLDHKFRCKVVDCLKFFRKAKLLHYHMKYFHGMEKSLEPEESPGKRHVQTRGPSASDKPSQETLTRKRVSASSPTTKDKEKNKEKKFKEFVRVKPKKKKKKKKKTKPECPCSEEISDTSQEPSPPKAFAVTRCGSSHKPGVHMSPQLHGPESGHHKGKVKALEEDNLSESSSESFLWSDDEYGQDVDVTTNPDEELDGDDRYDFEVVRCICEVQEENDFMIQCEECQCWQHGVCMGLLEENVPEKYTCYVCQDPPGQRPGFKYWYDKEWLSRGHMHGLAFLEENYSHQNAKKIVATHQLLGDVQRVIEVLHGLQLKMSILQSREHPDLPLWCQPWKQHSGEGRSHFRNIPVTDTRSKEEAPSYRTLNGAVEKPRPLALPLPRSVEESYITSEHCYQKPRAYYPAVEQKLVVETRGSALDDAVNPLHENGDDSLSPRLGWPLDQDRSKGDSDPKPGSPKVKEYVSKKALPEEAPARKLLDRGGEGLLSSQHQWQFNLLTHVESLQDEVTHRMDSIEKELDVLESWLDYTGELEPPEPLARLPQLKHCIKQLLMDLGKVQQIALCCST
Sequence of Receptor-type tyrosine-protein kinase FLT3 (Homo sapiens) (P36888 whole entry): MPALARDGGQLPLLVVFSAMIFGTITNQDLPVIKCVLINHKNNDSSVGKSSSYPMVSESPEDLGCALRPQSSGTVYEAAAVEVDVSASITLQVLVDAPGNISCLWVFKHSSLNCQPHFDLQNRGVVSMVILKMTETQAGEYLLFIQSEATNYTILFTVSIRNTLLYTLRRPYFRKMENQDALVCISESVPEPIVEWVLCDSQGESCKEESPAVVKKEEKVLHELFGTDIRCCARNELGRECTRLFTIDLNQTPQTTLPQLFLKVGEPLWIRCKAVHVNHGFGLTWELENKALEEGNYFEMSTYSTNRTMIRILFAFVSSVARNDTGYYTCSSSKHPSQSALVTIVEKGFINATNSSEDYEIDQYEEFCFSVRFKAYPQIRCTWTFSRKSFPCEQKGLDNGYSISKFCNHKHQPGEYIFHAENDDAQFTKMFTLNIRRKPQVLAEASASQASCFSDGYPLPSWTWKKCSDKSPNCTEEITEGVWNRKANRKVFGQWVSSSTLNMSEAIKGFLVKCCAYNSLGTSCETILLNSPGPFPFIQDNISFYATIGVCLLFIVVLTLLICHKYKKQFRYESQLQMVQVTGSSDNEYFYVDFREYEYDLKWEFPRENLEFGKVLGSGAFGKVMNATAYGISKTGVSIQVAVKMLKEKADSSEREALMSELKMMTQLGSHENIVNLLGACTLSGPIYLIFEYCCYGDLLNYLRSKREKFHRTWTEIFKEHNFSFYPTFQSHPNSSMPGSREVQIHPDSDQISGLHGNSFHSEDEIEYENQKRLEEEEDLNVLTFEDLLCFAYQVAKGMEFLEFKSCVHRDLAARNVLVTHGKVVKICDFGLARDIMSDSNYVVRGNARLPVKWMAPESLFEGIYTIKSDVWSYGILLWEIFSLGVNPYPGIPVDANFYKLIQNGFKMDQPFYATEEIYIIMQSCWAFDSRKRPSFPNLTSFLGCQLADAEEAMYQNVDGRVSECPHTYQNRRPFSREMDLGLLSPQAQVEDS
Sequence of Muscarinic acetylcholine receptor M4 (P08173 whole entry): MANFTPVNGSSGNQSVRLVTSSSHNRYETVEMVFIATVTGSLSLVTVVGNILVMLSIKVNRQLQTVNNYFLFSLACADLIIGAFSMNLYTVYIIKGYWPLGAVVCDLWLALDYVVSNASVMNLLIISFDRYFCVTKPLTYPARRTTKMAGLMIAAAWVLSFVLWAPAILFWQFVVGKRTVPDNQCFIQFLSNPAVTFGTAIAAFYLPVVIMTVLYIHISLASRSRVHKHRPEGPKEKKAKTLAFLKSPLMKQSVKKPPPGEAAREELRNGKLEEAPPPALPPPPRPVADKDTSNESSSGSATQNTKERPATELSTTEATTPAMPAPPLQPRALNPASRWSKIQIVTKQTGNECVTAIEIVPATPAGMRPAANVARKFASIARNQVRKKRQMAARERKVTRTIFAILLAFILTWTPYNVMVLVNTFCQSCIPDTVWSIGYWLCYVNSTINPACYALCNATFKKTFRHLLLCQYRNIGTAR
Sequence of Kappa-type opioid receptor (P41145 whole entry): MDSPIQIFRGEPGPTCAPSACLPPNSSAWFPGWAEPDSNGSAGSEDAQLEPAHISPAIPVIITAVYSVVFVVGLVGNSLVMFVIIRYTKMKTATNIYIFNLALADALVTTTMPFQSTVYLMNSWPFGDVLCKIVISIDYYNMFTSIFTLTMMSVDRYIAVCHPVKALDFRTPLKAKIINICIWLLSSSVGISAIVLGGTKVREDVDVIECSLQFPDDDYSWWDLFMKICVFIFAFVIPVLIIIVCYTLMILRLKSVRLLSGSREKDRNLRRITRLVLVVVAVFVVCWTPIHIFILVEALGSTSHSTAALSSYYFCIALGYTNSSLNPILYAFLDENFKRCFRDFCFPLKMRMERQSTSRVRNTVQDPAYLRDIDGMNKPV
Sequence of MBT domain-containing protein 1 (Q05BQ5 whole entry, the tested form may be a part): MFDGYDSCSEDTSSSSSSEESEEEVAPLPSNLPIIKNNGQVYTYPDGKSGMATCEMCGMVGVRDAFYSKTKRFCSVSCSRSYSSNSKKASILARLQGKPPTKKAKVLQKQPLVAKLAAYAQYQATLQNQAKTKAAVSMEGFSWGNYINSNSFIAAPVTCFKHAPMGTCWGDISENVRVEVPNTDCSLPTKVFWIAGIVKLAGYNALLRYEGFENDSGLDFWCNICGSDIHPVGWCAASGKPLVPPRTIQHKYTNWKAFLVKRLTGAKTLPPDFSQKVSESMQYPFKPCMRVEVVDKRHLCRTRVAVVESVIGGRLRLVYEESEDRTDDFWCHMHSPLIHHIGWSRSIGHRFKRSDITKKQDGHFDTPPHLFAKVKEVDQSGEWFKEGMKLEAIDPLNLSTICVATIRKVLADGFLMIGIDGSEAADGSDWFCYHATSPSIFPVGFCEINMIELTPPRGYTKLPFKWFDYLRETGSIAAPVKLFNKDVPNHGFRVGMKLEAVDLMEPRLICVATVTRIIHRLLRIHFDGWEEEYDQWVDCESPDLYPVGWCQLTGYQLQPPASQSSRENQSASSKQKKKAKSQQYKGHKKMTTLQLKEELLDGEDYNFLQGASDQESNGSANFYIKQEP
Sequence of Muscarinic acetylcholine receptor M2 (P08172 whole entry): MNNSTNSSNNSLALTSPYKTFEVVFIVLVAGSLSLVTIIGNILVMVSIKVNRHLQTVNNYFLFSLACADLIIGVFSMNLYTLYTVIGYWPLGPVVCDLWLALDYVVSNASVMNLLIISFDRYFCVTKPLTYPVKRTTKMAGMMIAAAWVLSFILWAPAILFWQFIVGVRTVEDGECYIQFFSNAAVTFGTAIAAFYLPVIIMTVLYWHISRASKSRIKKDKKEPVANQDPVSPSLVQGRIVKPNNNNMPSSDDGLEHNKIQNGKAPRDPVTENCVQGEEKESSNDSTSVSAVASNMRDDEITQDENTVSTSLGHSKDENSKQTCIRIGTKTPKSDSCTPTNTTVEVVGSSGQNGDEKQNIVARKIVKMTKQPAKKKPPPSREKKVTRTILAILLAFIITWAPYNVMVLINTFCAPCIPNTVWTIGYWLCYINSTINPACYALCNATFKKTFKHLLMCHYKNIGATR
Sequence of Lethal(3)malignant brain tumor-like protein 4 (Q8NA19 whole entry, the tested form may be a part): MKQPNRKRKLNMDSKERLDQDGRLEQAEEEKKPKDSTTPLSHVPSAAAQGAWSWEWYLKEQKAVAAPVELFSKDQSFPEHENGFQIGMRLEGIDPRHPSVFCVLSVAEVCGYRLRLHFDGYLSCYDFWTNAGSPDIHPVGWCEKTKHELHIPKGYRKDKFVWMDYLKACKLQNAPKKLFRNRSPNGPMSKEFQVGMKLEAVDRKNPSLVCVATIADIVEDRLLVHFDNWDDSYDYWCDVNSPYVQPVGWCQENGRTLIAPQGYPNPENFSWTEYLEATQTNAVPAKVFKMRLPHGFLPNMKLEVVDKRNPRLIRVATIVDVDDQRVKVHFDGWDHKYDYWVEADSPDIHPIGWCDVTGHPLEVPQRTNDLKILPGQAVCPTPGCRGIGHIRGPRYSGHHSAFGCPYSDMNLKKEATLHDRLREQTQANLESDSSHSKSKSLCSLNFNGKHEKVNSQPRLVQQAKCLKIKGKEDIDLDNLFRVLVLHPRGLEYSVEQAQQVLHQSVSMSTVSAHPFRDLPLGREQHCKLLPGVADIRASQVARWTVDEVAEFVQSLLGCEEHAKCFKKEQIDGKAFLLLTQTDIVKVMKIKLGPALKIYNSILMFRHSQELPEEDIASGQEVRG

## O=C(c1ccc(C(=O)N2CCC(N3CCCC3)CC2)c(Nc2ccccc2)c1)N1CCC(N2CCCC2)CC1
Homo sapiens [1]
  Activity: inactive
[2]
  Kb: 24.5 nM
[3]
  Kb: 2240 nM
[4]
  Activity: inactive
[5]
  IC50: 6000 nM
[6]
  IC50: 11000 nM
[7]
  IC50: 50 nM
HEK293
  inhibition: inactive
[8]
  Kd: 3100 nM
PHD finger protein 20
  Kd: 5600 nM
Homo sapiens [9]
  ΔTm: < 0.5 °C
[10]
  Ki: 4000 nM
[11]
  Ki: 97 nM
[12]
  Ki: 400 nM
[13]
  inhibition: 64%
[14]
  T1/2: 19.9 s
[15]
  T1/2: 20.3 s
[16]
  T1/2: 6.5 s
[17]
  T1/2: 7 s
[18]
  Diffusion coefficient: 0.311 um2/s
[19]
  Diffusion coefficient: 0.051 um2/s
[20]
  Diffusion coefficient: 0.05 um2/s
